Series [1] deals with C2C12. The series can be described thus: Activation of AMPK in mouse C2C12 cells assessed as increase in ACC phosphorylation at 10 uM by Western blotting analysis. In kind it is cell-based. The settings on record: filed as activator, time 0.5-24 hrs, TDE = time-dependent effect. The essentials: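 C2C12 myoblasts differentiated in DMEM with 2% horse serum for 5-7 days until myotubes formed. Treated for 2 h, either at 10 μM or across a concentration range, or at 10 μM over a time course. RIPA lysates (~30 µg protein) blotted for p-AMPK/AMPK and p-ACC/ACC, detected by ECL. The p-AMPK/AMPK ratio is expressed as fold of the DMSO vehicle.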

Series [2] has as its system HepG2. The series can be described thus: Activation of AMPK in human HepG2 cells assessed as increase in AMPK phosphorylation at 1 to 20 uM measured after 2 to 12 hrs by Western blotting analysis. It counts as cell-based. The settings on record: filed as activator, dose 1-20 µM, time 2-12 hrs. The method, boiled down:
(§1)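 HepG2 and HuH-7 cells in medium with 10% FBS and penicillin/streptomycin at 37 °C, 5% CO₂. Treated with a range of concentrations for 2 h, or with 10 μM over a time course. Cells lysed in RIPA buffer with protease/phosphatase inhibitors; ~30 µg protein per lane blotted for p-AMPK, AMPK, p-ACC, ACC, with GAPDH or β-actin as loading control. Detected by ECL.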
(Immunoblotting shows a protein as a band on a membrane.)

Series [3] concerns HepG2. The series can be described thus: Activation of AMPK in human HepG2 cells assessed as increase in ACC phosphorylation at 1 to 20 uM measured after 2 to 12 hrs by Western blotting analysis. The following applies: filed as activator, dose 1-20 µM, time 2-12 hrs. It counts as cell-based. The essentials:
as §1

Another series has as its system Huh-7. Kind of series: Activation of AMPK in human HuH-7 cells assessed as increase in ACC phosphorylation at 1 to 20 uM measured after 2 to 12 hrs by Western blotting analysis. In kind it is cell-based. The settings on record: filed as activator, dose 1-20 µM, time 2-12 hrs. The method, boiled down:
as §1

The species named for a further series is Homo sapiens. The series can be described thus: Activation of AMPK alpha2/beta2/gamma1 (unknown origin).
Series [4] is described as follows: Inhibition of mitochondrial complex 1 in human HepG2 cells assessed as increase in AMP/ATP ratio at 10 uM. It counts as cell-based. The settings on record: hepg2, 10 µM. The essentials: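 HepG2 cells treated with 10 μM or 0.5 μM compound, or DMSO. Cellular ADP:ATP and AMP:ATP ratios were measured. Three replicates, given as mean ± SD and compared by Student's t test.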

Series [5] concerns C2C12. Kind of series: Cytotoxicity against mouse C2C12 cells assessed as reduction in cell viability at 5 to 20 uM incubated for 24 to 72 hrs by MTT assay. In kind it is cell-based. The settings on record: c2c12, 20 µM, dose lower 5 µM, time lower 24 hrs, dose upper 20 µM, time upper 72 hrs. The essentials:
(§2)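 MTT viability assay in C2C12, HepG2 and A549 cells. Exposure was 24 h or 72 h for C2C12 and 72 h for HepG2 and A549. Three replicates per group, compared with the 0 μM group by Student's t test.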
(In general: Formazan colour is commonly taken as a measure of viable cells.)

Series [6] has as its system HepG2. The series can be described thus: Cytotoxicity against human HepG2 cells assessed as reduction in cell viability at 10 to 20 uM incubated for 72 hrs by MTT assay. In kind it is cell-based. The settings on record: hepg2, 72 h, dose 10-20 µM. The method, boiled down:
as §2

The nature of series [7]: Metabolic stability in human liver microsomes assessed as intrinsic clearance preincubated for 5 mins followed by NADPH addition and measured up to 45 mins by LC/MS analysis. It counts as ADME, Microsome. The following applies: time 50 min, read-out: CLH. The essentials:
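Compound and liver microsomes in preheated potassium phosphate buffer, held at 37 °C for 5 min. Reaction started with NADPH and stopped at 0, 5, 15, 30 and 45 min with acetonitrile containing tolbutamide internal standard. Samples centrifuged at 6000 rpm for 15 min, supernatant analysed by LC/MS. Ketanserin run as assay control. Performed by a contract lab.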
(Liver microsomes are vesicles of endoplasmic reticulum, rich in cytochrome P450 enzymes.)

Series [8] deals with Mus musculus. Kind of series: Hypoglycemic activity in 6 hrs fasted normal lean C57BL/6 mouse assessed as reduction in blood glucose level at 100 mg/kg, ig pretreated for 2 hrs followed by glucose challenge and measured up to 90 mins post glucose challenge starting from 120 mins prior to […] by IPGTT. It counts as functional, organism-based. The following applies: time 210.0 min. The essentials: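 C57BL/6 mice (male, 8-10 weeks, n=6 per group) fasted 6 h, then given compound or vehicle intragastrically. Two hours later, 20% glucose was injected i.p. at 2 g/kg. Tail-vein glucose read by glucometer at -120, 0, 20, 40, 60 and 90 min, and net AUC calculated. Doses were 25, 50 and 100 mg/kg.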

The test system of series [9] is Mus musculus. The series can be described thus: Antihyperglycemic activity in db/db mouse assessed as improved insulin resistant at 100 mg/kg, ig administered once daily for 9 weeks by ITT. It counts as functional, organism-based. The essentials: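 db/db mice dosed from 5 weeks of age with 100 mg/kg/day in 0.5% methylcellulose vehicle, for 9 weeks. After a 6 h fast, insulin was injected i.p. at 1.5 mU/g body weight and tail-vein blood glucose followed. Data given as mean ± SEM and compared by two-way ANOVA.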

Series [10] is described as follows: Toxicity in db/db mouse assessed as effect on body weight at 100 mg/kg, ig administered for 10 weeks. It counts as organism-based. The settings on record: in vivo, po, 1680 h. The essentials: (§3)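 db/db mice, 5 weeks old, grouped by matching baseline blood glucose and body weight. Dosed intragastrically once daily at 100 mg/kg in 0.5% methylcellulose; vehicle-treated db/db and db/m mice served as controls. Body weight and fasting blood glucose measured weekly. Serum ALT and AST measured after 10 weeks. Data given as mean ± SEM.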

Series [11] can be described thus: Toxicity in db/db mouse assessed as effect on serum ALT level at 100 mg/kg, ig administered for 10 weeks. In kind it is organism-based. The settings on record: in vivo, po, 1680 h. The essentials:
as §3

A short description of series [12]: Toxicity in db/db mouse assessed as effect on serum AST level at 100 mg/kg, ig administered for 10 weeks. In kind it is organism-based. The following applies: in vivo, po, 1680 h. The essentials:
as §3

Series [13] can be described thus: Induction of cardiac hypertrophy in normal lean C57BL/6 mouse assessed as increase in cardiac glycogen level at 100 mg/kg, ig administered for 4 weeks by PAS staining based analysis. In kind it is organism-based. The following applies: in vivo, po, 672 h. The essentials: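 Male C57BL/6 mice, 9 weeks old, dosed intragastrically daily for 4 weeks. After saline perfusion, organ weights and tibia length were recorded. Heart pieces were fixed in 4% paraformaldehyde, embedded in paraffin and stained with periodic acid-Schiff to show glycogen.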

The nature of series [14]: Toxicity in C57BL/6 mouse assessed as change in gross morphology of heart at 50 to 200 mg/kg, ig administered for 4 weeks. In kind it is organism-based. The settings on record: in vivo, po, 672 h, dose 50-200 mg/kg. The method, boiled down: (§4)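 Male C57BL/6 mice (6 per group) given 50, 100 or 200 mg/kg intragastrically daily for 4 weeks. Saline-perfused hearts were weighed and examined for gross morphology, with representative hearts chosen by similar body weight. Heart weight was expressed relative to body weight and to tibia length.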

Series [15] in a line: Toxicity in C57BL/6 mouse assessed as change in heart weight/body weight ratio at 50 to 200 mg/kg, ig administered for 4 weeks. It counts as organism-based. The settings on record: in vivo, po, 672 h, dose 50-200 mg/kg. The essentials:
as §4

Series [16] in a line: Induction of cardiac hypertrophy in db/db mouse assessed as increase in cardiac glycogen accumulation at 100 mg/kg, ig administered for 10 weeks. It counts as organism-based. The settings on record: in vivo, po, 1680 h.
The next series concerns H9c2. Kind of series: Activation of AMPK in rat H9C2 cells assessed as increase in phosphorylation of ACC at 1 to 20 uM incubated for 1 to 24 hrs by Western blot analysis. In kind it is cell-based. The settings on record: dose 1-20 µM, time 1-24 hrs. The essentials: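 Rat cardiac H9C2 cells treated with a concentration range for 2 h or 4 h, or with 10 μM over a time course. Lysates blotted for phosphorylated and total AMPK and ACC, detected by ECL.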

The results in this text go back to ChEMBL document CHEMBL4765352, “Discovery of AdipoRon analogues as novel AMPK activators without inhibiting mitochondrial complex I” (Eur J Med Chem, 2020).

Activity calls are given as the source filed them. No cut-off for these calls is given here.

For the molecule `CC(C)(Oc1ccc(Cl)cc1)C(=O)Nc1ccc(OCc2ccc(C#N)cc2)cc1`, the Activity entry in the series with C2C12 [1] was “Tde”; in the series with C2C12 [5], “Non-Toxic”; in the series on HepG2 [6], “Toxic”; in [10], “Non-Toxic”; in series [11] it was “Non-Toxic”; in series [12] it was “Non-Toxic”. Besides, the Activity result in series [13], in series [14], in series [15] and in series [16] was “Non-Toxic” throughout. In addition, the outcome in the series on HepG2 [2], with HepG2 [3], in the series with Huh-7, in the series with Mus musculus [8] and in the series with Mus musculus [9] was Active. For the same molecule, the result in the series filed under Homo sapiens and in the series on H9c2 was inactive. Moreover, the “inhibition (INH)” value in [4] is “Not Active”. For the same molecule, the CLint scaled in [7] stood at 18 mL/min/kg.
